This note sets out measurements from ChEMBL document CHEMBL1154425, “Histatin-derived monomeric and dimeric synthetic peptides show strong bactericidal activity towards multidrug-resistant Staphylococcus aureus in vivo” (Antimicrob Agents Chemother, 2007).

The subject of series [1] is Staphylococcus aureus. Kind of series: Bactericidal activity against Staphylococcus aureus ATCC 25923 after 2 hrs. Conditions: ATCC 25923, 2 h. The series is classed as functional. The essentials: (§1)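 1 × 10^6/ml bacteria in phosphate buffer with 1% (wt/vol) tryptic soybean broth exposed to various peptide amounts, 2 h at 37°C. Viable counts on DST plates. LC50 = concentration (μM) cutting viable bacteria by 50% versus no-peptide incubations. Means from at least three independent experiments.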

For series [2], the system named is Staphylococcus aureus. Description: Bactericidal activity against multidrug-resistant Staphylococcus aureus 2141 isolate after 2 hrs. It is filed as functional. The essentials: as §1
The subject of series [3] is Staphylococcus aureus. Description: Bactericidal activity against Staphylococcus aureus ATCC 25923 infected iv dosed Swiss mouse assessed per gram of infected soft tissue after 24 hrs. It is filed as functional. The essentials: (§2)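 Mice infected with 0.1 ml saline containing 0.5 to 2.0 × 10^7 CFU. After 18 h, various peptide amounts given intravenously. Mice kept another 24 h, then sacrificed and viable bacteria counted. LC50 = μmol/g infected tissue cutting viable counts by 50% versus untreated mice. Means from at least three animals per peptide concentration.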

Series [4] deals with Staphylococcus aureus. Description: Bactericidal activity against multidrug-resistant Staphylococcus aureus 2141 isolate infected iv dosed Swiss mouse assessed per gram of infected soft tissue after 24 hrs. The series is classed as functional. The essentials:
as §2

Another series deals with Mus musculus. Description: Metabolic stability in Swiss mouse at 2 to 5 MBq, iv administered as [99m]technetium-radiolabeled peptide by scintigraphic imaging. The conditions noted are these: in vivo. It is filed as ADME, organism-based. The essentials: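 After intravenous injection of 99mTc-labelled peptide (2 to 5 MBq) into thigh-infected mice, scintigraphic imaging follows clearance from the circulation. The value is the biological half-life in minutes, mean ± SD.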

Series [5] is described as follows: Biodistribution in Swiss mouse urinary bladder at 2 to 5 MBq, iv administered as [99m]technetium-radiolabeled peptide by scintigraphic imaging. It is filed as ADME, organism-based. Conditions: in vivo. The essentials: (§3)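 Mice carry a thigh-muscle infection from 0.1 ml saline containing 0.5 to 2.0 × 10^7 CFU S. aureus. Peptides labelled with 99mTc (2 to 5 MBq) are injected intravenously and tracked by scintigraphic imaging. Radioactivity in bladder, kidneys, spleen, liver and infected muscle is given as % of injected dose, mean ± SD.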

Another series has as its system Kidney. Description: Biodistribution in Swiss mouse kidney at 2 to 5 MBq, iv administered as [99m]technetium-radiolabeled peptide by scintigraphic imaging. The series is classed as ADME, organism-based. Conditions: in vivo. The essentials:
as §3

The test system of another series is Spleen. Kind of series: Biodistribution in Swiss mouse spleen at 2 to 5 MBq, iv administered as [99m]technetium-radiolabeled peptide by scintigraphic imaging. The conditions noted are these: in vivo. It is filed as ADME, organism-based. The essentials:
as §3

The next series has as its system Liver. Kind of series: Biodistribution in Swiss mouse liver at 2 to 5 MBq, iv administered as [99m]technetium-radiolabeled peptide by scintigraphic imaging. It is filed as ADME, organism-based. The conditions noted are these: in vivo. The essentials: as §3
Series [6] in a line: Biodistribution in Staphylococcus aureus infected Swiss mouse thigh muscle at 2 to 5 MBq, iv administered as [99m]technetium-radiolabeled peptide by scintigraphic imaging. It is filed as ADME, organism-based, Muscle tissue. The conditions noted are these: in vivo. The essentials:
as §3

Series [7] is described as follows: Ratio of drug level in infected thigh muscle to contralateral noninfected thigh muscle in Staphylococcus aureus […] infected Swiss mouse administered as [99m]technetium-radiolabeled peptide. The series is classed as ADME, tissue-based. The conditions noted are these: in vivo. The essentials: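 Thighs are infected with 0.5 to 2.0 × 10^7 CFU S. aureus in 0.1 ml saline, and 99mTc-labelled peptide is given intravenously. Scintigraphic imaging compares radioactivity in the infected thigh muscle (target) with the contralateral noninfected thigh muscle (nontarget). The T/NT ratio is determined at several intervals after injection.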

Series [8] can be described thus: Ratio of drug level in infected thigh muscle to contralateral noninfected thigh muscle in multidrug-resistant Staphylococcus aureus 2141 infected Swiss mouse administered as [99m]technetium-radiolabeled peptide. The series is classed as ADME, tissue-based. The conditions noted are these: in vivo. The essentials: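 99mTc-labelled peptides (2 to 5 MBq) injected intravenously into infected mice. Scintigraphic imaging at intervals. Ratio = accumulation in infected thigh muscle (target) over contralateral noninfected thigh muscle (nontarget).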

Positions of bridges follow the written chain, without caps; N, C: chain ends. Residues, ends and D or L forms follow the SMILES beside them. Chains are numbered I, II in the order given.

Turning to `N=C(N)NCCC[C@H](NC(=O)[C@H](Cc1cnc[nH]1)NC(=O)[C@H](CO)NC(=O)[C@H](Cc1cnc[nH]1)NC(=O)[C@H](Cc1cnc[nH]1)NC(=O)[C@H](CCCCN)NC(=O)[C@H](CCC(=O)O)NC(=O)[C@H](Cc1cnc[nH]1)NC(=O)[C@H](Cc1ccccc1)NC(=O)[C@H](CCCCN)NC(=O)[C@H](CCCNC(=N)N)NC(=O)[C@@H](N)CCCCN)C(=O)NCC(=O)N[C@@H](Cc1ccc(O)cc1)C(=O)O` (H-KRKFHEKHHSHRGY-OH), the LC50 in the series with Staphylococcus aureus [1] worked out at 35 µM; in the series on Staphylococcus aureus [2], 112 µM; in the series with Staphylococcus aureus [3], 2 µmol/g; with Staphylococcus aureus [4] it was 1 µmol/g. The molecule also showed a t1/2 in the series with Mus musculus of 17.7 min. Also, the Drug uptake in series [5] is recorded as 30.7 %ID; in the series on Kidney, 21 %ID; in the series with Spleen, 2.1 %ID; in the series on Liver, 9.4 %ID; in series [6] it was 0.4 %ID. In addition, the Ratio was determined as 3.5 in series [7] and 1.8 in series [8].

Turning to `N=C(N)NCCC[C@H](NC(=O)[C@H](Cc1cnc[nH]1)NC(=O)[C@H](CO)NC(=O)[C@H](Cc1cnc[nH]1)NC(=O)[C@H](Cc1cnc[nH]1)NC(=O)[C@H](CCCCN)NC(=O)[C@H](CCC(=O)O)NC(=O)[C@H](Cc1cnc[nH]1)NC(=O)[C@H](Cc1ccccc1)NC(=O)[C@H](CCCCN)NC(=O)[C@H](CCCNC(=N)N)NC(=O)[C@@H](N)CCCCN)C(=O)NCC(=O)N[C@@H](Cc1ccc(O)cc1)C(=O)NCCCC[C@H](NC(=O)[C@H](Cc1ccc(O)cc1)NC(=O)CNC(=O)[C@H](CCCNC(=N)N)NC(=O)[C@H](Cc1cnc[nH]1)NC(=O)[C@H](CO)NC(=O)[C@H](Cc1cnc[nH]1)NC(=O)[C@H](Cc1cnc[nH]1)NC(=O)[C@H](CCCCN)NC(=O)[C@H](CCC(=O)O)NC(=O)[C@H](Cc1cnc[nH]1)NC(=O)[C@H](Cc1ccccc1)NC(=O)[C@H](CCCCN)NC(=O)[C@H](CCCNC(=N)N)NC(=O)[C@@H](N)CCCCN)C(N)=O` (I: H-KRKFHEKHHSHRGYK-NH2 / II: H-KRKFHEKHHSHRGY; amide I:15-II:C), the LC50 with Staphylococcus aureus [1] is 8.4 µM; in the series with Staphylococcus aureus [2] it was 8.2 µM; in the series on Staphylococcus aureus [3], 1.5 µmol/g; in the series on Staphylococcus aureus [4], 2 µmol/g. Further, the t1/2 with Mus musculus was 8.6 min. The Drug uptake in [5] is 26.8 %ID; in the series with Kidney, 10.5 %ID; in the series with Spleen, 3.2 %ID; in the series on Liver it was 9 %ID; in series [6], 0.5 %ID. In addition, the Ratio in [7] came out at 4.4; in [8] it was 1.8.

As for `C[C@H](NC(=O)[C@H](Cc1cnc[nH]1)NC(=O)[C@H](CO)NC(=O)[C@@H](N)CC(=O)O)C(=O)N[C@@H](CCCCN)C(=O)N[C@@H](CCCNC(=N)N)C(=O)N[C@@H](Cc1cnc[nH]1)C(=O)N[C@@H](Cc1cnc[nH]1)C(=O)NCC(=O)N[C@@H](Cc1ccc(O)cc1)C(=O)N[C@@H](CCCCN)C(=O)N[C@@H](CCCNC(=N)N)C(=O)N[C@@H](CCCCN)C(=O)N[C@@H](Cc1ccccc1)C(=O)N[C@@H](Cc1cnc[nH]1)C(=O)N[C@@H](CCC(=O)O)C(=O)N[C@@H](CCCCN)C(=O)N[C@@H](Cc1cnc[nH]1)C(=O)N[C@@H](Cc1cnc[nH]1)C(=O)N[C@@H](CO)C(=O)N[C@@H](Cc1cnc[nH]1)C(=O)N[C@@H](CCCNC(=N)N)C(=O)NCC(=O)N[C@@H](Cc1ccc(O)cc1)C(=O)O` [HISTATIN 5], the LC50 stood at 8.3 µM in the series with Staphylococcus aureus [1], 2.8 µM in the series with Staphylococcus aureus [2], 1 µmol/g in the series with Staphylococcus aureus [3] and 3.5 µmol/g in the series on Staphylococcus aureus [4]. For the same molecule, in the series with Mus musculus, the t1/2 is given as 9.7 min. Also, the Drug uptake was found to be 25.9 %ID in series [5]; 23.8 %ID in the series on Kidney; 1.4 %ID in the series on Spleen; 8.7 %ID in the series on Liver; 0.5 %ID in series [6]. In addition, the Ratio in series [8] was 1.8.
